# A selection follows.
# Apaf1 activ: activators of human Apaf-1 apoptosome; Apaf-1 apoptosome caspase-3 activation, DEVD-Rh110 fluorescence; stronger effect = lower value; activity change, negative = activation, % at 20 µM; hit rate 0.31% among 330,000;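 active = activity change at or below -40% at 20 µM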
# Target sequence (O14727 whole entry, looked up): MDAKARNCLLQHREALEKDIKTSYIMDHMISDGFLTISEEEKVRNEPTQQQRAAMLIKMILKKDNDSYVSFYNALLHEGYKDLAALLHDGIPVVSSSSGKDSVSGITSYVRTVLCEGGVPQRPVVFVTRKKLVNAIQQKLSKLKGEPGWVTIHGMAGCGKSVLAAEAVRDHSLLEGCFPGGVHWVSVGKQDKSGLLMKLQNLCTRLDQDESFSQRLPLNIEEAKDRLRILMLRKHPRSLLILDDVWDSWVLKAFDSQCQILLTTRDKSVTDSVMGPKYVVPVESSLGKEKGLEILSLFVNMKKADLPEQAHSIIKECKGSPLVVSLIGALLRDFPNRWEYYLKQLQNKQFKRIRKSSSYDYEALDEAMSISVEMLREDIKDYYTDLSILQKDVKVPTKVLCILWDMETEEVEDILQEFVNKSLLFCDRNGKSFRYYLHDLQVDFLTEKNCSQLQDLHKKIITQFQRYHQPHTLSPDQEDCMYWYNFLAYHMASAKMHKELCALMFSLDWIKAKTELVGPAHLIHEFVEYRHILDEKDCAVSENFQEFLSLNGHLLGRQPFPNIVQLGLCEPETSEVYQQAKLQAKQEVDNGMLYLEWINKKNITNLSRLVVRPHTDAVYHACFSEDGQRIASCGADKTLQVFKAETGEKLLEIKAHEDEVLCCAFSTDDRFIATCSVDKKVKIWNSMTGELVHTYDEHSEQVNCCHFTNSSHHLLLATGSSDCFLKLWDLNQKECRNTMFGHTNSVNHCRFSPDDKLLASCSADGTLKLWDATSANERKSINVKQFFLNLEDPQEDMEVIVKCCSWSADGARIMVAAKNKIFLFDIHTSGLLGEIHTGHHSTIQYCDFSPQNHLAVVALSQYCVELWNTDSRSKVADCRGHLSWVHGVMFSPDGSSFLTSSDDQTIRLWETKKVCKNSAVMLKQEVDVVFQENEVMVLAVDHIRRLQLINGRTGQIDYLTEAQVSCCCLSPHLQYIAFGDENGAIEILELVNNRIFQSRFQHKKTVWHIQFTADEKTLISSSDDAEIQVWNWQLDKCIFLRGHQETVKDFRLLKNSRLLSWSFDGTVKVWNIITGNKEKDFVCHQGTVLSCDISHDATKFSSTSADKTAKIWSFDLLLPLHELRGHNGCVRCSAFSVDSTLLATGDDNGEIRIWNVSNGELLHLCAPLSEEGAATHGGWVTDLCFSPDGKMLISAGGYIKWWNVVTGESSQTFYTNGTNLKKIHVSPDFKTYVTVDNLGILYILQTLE
#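 system = biochemical Apaf-1 apoptosome reconstitution | buffer or medium = 20 mM HEPES pH 7.5 with CHAPS, BSA | also added = dATP and cytochrome c as apoptosome triggers, (Z-DEVD)2-Rh110 substrate | incubation = 30 min compound preincubation and 50 min reaction, both room temperature | measured by = fluorescence, 540 nm emission, 480 nm excitation | read-out basis = Caspase-3 cleavage activity downstream of Apaf-1 activation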
# Starred values were filed as active, the others as inactive.
SMILES,Apaf1 activ
CCOc1cccc(CNc2ccc(O)cc2)c1OCc1ccccc1Cl,97
COc1cc(/C=C2/C(=O)N(c3ccc(Br)cc3)N=C2C)cc(OC)c1OC,94
C=CCn1c(N)c(C(=O)Nc2ccccc2)c2nc3ccccc3nc21,67
CC(=O)C1=C(c2cccc([N+](=O)[O-])c2)N(C(C)=O)n2c(C)nnc2S1,44
CCN(CC)c1ccc(NC(=O)CCS(=O)(=O)c2ccc(Br)cc2)c(C)c1,-136*
COc1ccc(-c2cc(C(F)(F)F)n3ncc(C(=O)NCC4CCCO4)c3n2)cc1OC (stereo unspecified),-496*
O=C1C(NS(=O)(=O)c2cccs2)=C(N2CCN(c3cccc(C(F)(F)F)c3)CC2)C(=O)c2ccccc21,48
Cc1ccc(F)c(NC(=S)Nc2cccc3ccccc23)c1,78
O=C(NC(Cc1ccc2c(c1)OCO2)C(=O)NC(Cc1ccccc1)C(=O)O)c1ccccc1 (stereo unspecified),-42*
Cc1ccc2nc(-c3ccc(NC(=S)NC4CC(C)(C)NC(C)(C)C4)cc3)sc2c1,50
CCOC(=O)C1CCCN(c2cc(NCCCO)c([N+](=O)[O-])c3nonc23)C1 (stereo unspecified),40
CCOc1c(O)ccc(/C=C2\SC(=S)NC2=O)c1[N+](=O)[O-],56
CC1(C)Cc2c(sc(NC(=O)COc3cccc4ccccc34)c2C#N)C(C)(C)N1,46
C[C@@H]1CCCCCCCCC(=O)OCCN[C@H](C)CCCCCCCCC(=O)OCCN[C@H](C)CCCCCCCCC(=O)OCCN1,68
CC(=O)N1CCN(C2=Nc3cccc4cccc2c34)CC1,80
O=C(NC(C(=O)N/N=C/c1cc([N+](=O)[O-])ccc1O)c1n[nH]c(=O)c2ccccc12)c1ccccc1 (stereo unspecified),-439*
C=C(C)C(=O)Nc1cccc(C2=NOC3(C2)C[C@@H](C(N)=O)N(C(=O)C2(C)CC2)C3)c1 (stereo partly specified),-295*
COc1ccccc1N=Nc1ccc(O)c2ncccc12,90
O=C(CCc1ccccc1)NNc1cc(N2CCCCC2)nc(N2CCCCC2)n1,60
CCN1CCc2c(sc(NC(=O)c3ccc4ccccc4c3)c2C(N)=O)C1,40
CC[C@H](C)[C@@H]1NC(=O)[C@H]([C@@H](C)CC)NC(=O)[C@@H](CC(C)C)NC(=O)[C@H](Cc2ccccc2)NC(=O)[C@H](Cc2ccccc2)NC(=O)[C@@H]2CCCN2C(=O)[C@@H]2CCCN2C(=O)[C@H](C(C)C)NC(=O)[C@H](CC(C)C)NC1=O,54
CCOc1ccc(NC(=O)CCS(=O)(=O)c2ccc(Br)cc2)cc1,-109*
CCC(CN(C)C)Oc1cc(NCc2ccccc2)c2ncn(C(C)C)c2c1 (stereo unspecified),98
Cn1c(-c2sccc2OCc2ccccc2)n[nH]c1=S,-289*
CS(=O)(=O)N(CC(=O)Nc1ccccc1C(=O)N1CCCC1)c1cccc([N+](=O)[O-])c1,-71*
SMILES,Apaf1 activ
COC(=O)C1=C(C)N(Cc2ccccc2)C(=NCc2ccccc2)N[C@H]1c1cccc(F)c1,41
CCOc1cc(CNc2ccc(N(C)C)cc2)cc(Br)c1OCC(=O)NC(C)(C)C,44
Clc1ccc(SCCOCCN2CCOCC2)cc1,-53*
O=C1c2ccccc2C(=O)C12OC2c1cccc2ccccc12 (stereo unspecified),94
CCN(CC)c1ccc(/C=C/c2nc3ccccc3s2)cc1,-305*
CCN(CC)c1ccc(S(=O)(=O)N2CCCCC2)cc1NC(=O)C1CSC2(C)CCC(=O)N12 (stereo unspecified),51
CCOC(=O)C1=C(C)OC2(O)c3ccccc3C(=O)C12O (stereo unspecified),88
CCn1c(SCC(=O)N/N=C/C=C\c2ccco2)nc2ccccc21,47
CCN(CC)c1ccc(/C=C2/C(=O)N(c3ccc([N+](=O)[O-])cc3)N=C2N2CCOCC2)cc1,56
Clc1ccccc1OCc1nn2c(-c3ccncc3)nnc2s1,41
CS(=O)(=O)c1nc(-c2ccc(Br)cc2)cc(-c2ccccc2)c1C#N,47
CN(C)CCC(c1ccc(Cl)cc1)c1ccccn1 (stereo unspecified),-9
CCOC(=O)CNCCC(=O)c1ccc(Br)cc1,58
CCN1CCN(C2=C(NS(=O)(=O)c3ccc(NC(C)=O)cc3)C(=O)c3ccccc3C2=O)CC1,74
CN(CCCN1c2ccccc2CCc2ccccc21)CC(=O)c1ccc(Cl)cc1,44
O=[N+]([O-])c1ccc(C=Nc2cccc3ccccc23)s1,68
CCc1cccc(NC(=S)Nc2cccc3ccccc23)c1,79
C#CCOCCOCCOCCNc1nc(N2CCN(C(=O)[C@H]([C@@H](C)CC)n3cc([C@@H](N)CO)nn3)CC2)nc(N2CCN(C(=O)[C@H](Cc3cc4ccccc4[nH]3)n3cc([C@@H](N)C(C)CC)nn3)CC2)n1 (stereo partly specified),48
COc1ccc2nc(C)cc(N/N=C/c3ccccc3)c2c1,50
CCN1CCN(c2cc(N3CCN(C(=O)c4ccco4)CC3)c3c4c(onc24)-c2ccccc2C3=O)CC1,42
N#Cc1c(N)n(-c2ccccc2N)c2nc3ccccc3nc12,69
Cc1cc(SCC(=O)N/N=C/c2ccc(O)c(O)c2O)c(C)cc1Br,49
O=C(C[C@H]1C[C@H](C(=O)N2CCOCC2)[C@@]2(CCC3CCCC3)c3[nH]c4cc(-c5ccco5)ccc4c3CCN2C1=O)NCCCn1ccnc1,62
O=[N+]([O-])c1c(Nc2ccccn2)cc(Cl)c2nonc12,91
CCc1ccc(OCC(=O)N/N=C2\CC(=O)c3ccccc32)cc1,84
SMILES,Apaf1 activ
Oc1ccc(Br)cc1CNc1cccc2cccnc12,90
CC1(OC(=O)c2cccs2)C(=O)C=C2C=C3CCCN3C=C2C1=O (stereo unspecified),62
CN1/C(=N\O)c2cccc3cccc1c23,86
CCOC(=O)C(C(=O)OCC)c1cc(Br)c2noc3c2c1C(=O)c1ccccc1-3,89
S=C(NCc1ccc2c(c1)OCO2)Nc1ccc2nsnc2c1,62
O=C(Nc1nc2c(Cl)cccc2s1)c1ccc([N+](=O)[O-])o1,-120*
Cn1c(=O)c2[nH]c(=O)cnc2n(C)c1=S,56
CCCN(CC(=O)Nc1ccccc1C)C(=O)C1CCCN(C(=O)c2ccc(Cl)cc2)C1 (stereo unspecified),48
Cc1cccc(N2CCN(C(=O)c3cc4cc(F)ccc4[nH]3)CC2)c1C,42
O=[N+]([O-])c1ccccc1-c1ccc(C(=S)N2CCCC2)o1,47
Cc1cc(C)c(C2=CC(c3ccccc3)n3ncnc3N2)cc1C (stereo unspecified),-215*
Cc1cc(/C=C\c2ccc3cc(N(C)C)ccc3[n+]2C)c(C)n1-c1ccccc1,43
COc1cc(/C=N/NC(=O)c2ccncc2)ccc1O,9
COc1cc2c(C#N)c(N3CCc4ccccc4C3)nc(N)c2c(N)n1,94
O=C(O)c1ccc(NC2=C/C(=N/S(=O)(=O)c3ccccc3)c3ccccc3C2=O)cc1,96
Nc1nn2c(-c3ccccc3)cc(=O)[nH]c2c1N=Nc1ccc(O)cc1,41
